This note sets out measurements from ChEMBL document CHEMBL1156796, “Design, synthesis, and antihepatitis B virus activities of novel 2-pyridone derivatives” (J Med Chem, 2010).

The test system of data set [1] is Hepatitis B virus. As to the kind of experiment: Antiviral activity against HBV infected in human HepG2(2.2.15) cells assessed as inhibition of HBsAg level after 9 days by ELISA. The class given is functional, organism-based. As to conditions: HepG2 2.2.15, 216 h.
Data set [2] deals with Hepatitis B virus. Briefly: Antiviral activity against HBV infected in human HepG2(2.2.15) cells assessed as inhibition of HBeAg level after 9 days by ELISA. Format: functional, organism-based. Conditions: HepG2 2.2.15, 216 h. A general note: In an ELISA, binding on a coated surface is turned into a signal by an enzyme label.
The subject of data set [3] is Hepatitis B virus. Briefly: Antiviral activity against HBV infected in human HepG2(2.2.15) cells assessed as inhibition of HBV DNA replication after 9 days by PCR. The class given is functional, organism-based. As to conditions: Hepatitis B virus, HepG2 2.2.15, 216 h; read-out: IC50.
Data set [4] is described as follows: Cytotoxicity against human HepG2(2.2.15) cells. The class given is cell-based.
Data set [5] can be described thus: Selectivity index, ratio of CC50 for human HepG2(2.2.15) cells to IC50 for HBV infected in human HepG2(2.2.15) cells assessed as inhibition of HBsAg. Format: functional. Summed up: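 MTT at 5 g/L added 4 h before lysis in 10% SDS/50% DMF, pH 7.2, with OD read at 570 nm. IC50: HBsAg in day-9 supernatants measured by ELISA. SI = CC50/IC50.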
Data set [6] is described as follows: Selectivity index, ratio of CC50 for human HepG2(2.2.15) cells to IC50 for HBV infected in human HepG2(2.2.15) cells assessed as inhibition of HBeAg. The class given is functional.
The nature of data set [7]: Selectivity index, ratio of CC50 for human HepG2(2.2.15) cells to IC50 for HBV infected in human HepG2(2.2.15) cells assessed as inhibition of HBV DNA replication. The class given is functional.
In data set [8] the test system is Hepatitis B virus. As to the kind of experiment: Antiviral activity against HBV infected in human HepG2(2.2.15) cells assessed as inhibition of HBV DNA replication after 9 days by PCR relative to adefovir. The class given is functional. Summed up:
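HepG2 2.2.15 cells treated with different dosages of compound; culture supernatants collected nine days after treatment. IC50 taken as the concentration giving 50% inhibition of HBV DNA replication.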

Some results are limits rather than exact numbers.

One may read the IC50 as the midpoint of a concentration-inhibition curve. For orientation: CC50 means the concentration at which the toxic effect on the cells reaches its halfway point. Low readings indicate harm at low concentration, high ones better tolerance by the cells. Take `CCCC/N=C(\c1ccc(=O)n(CCCC)c1)c1ccc(OC)cc1O`: the IC50 was 111 µM in the data set on Hepatitis B virus [1], 56 µM with Hepatitis B virus [2] and 0.12 µM in the data set on Hepatitis B virus [3]. This molecule had a CC50 in data set [4] of 56 µM. The entries for the “Ratio CC50/IC50” value in data set [5], in data set [6] and in data set [7] were 0.5, 1 and 466.67, respectively. In the data set on Hepatitis B virus [8], the “fold change (FC)” value is listed as 4.

`COc1ccc(C(=O)c2ccc(=O)n(-c3ccc(C(C)=O)cc3)c2)c(O)c1`: the IC50 in the data set with Hepatitis B virus [1] was greater than 110 µM; in the data set on Hepatitis B virus [2], 774 µM; in the data set on Hepatitis B virus [3], 11.2 µM. The molecule also came in with a half-maximal cytotoxic concentration (CC50) in data set [4] of 133 µM. Also, the “Ratio CC50/IC50” value in data set [5] was less than 1.21; in data set [6], 0.17; in data set [7], 11.88.

On to `COc1ccc(/C(=N/C2CCCCC2)c2ccc(=O)n(C3CCCCC3)c2)c(O)c1`, for which the IC50 in the data set with Hepatitis B virus [1] stood at 201 µM; in the data set with Hepatitis B virus [2], 71 µM; in the data set with Hepatitis B virus [3], 4 µM. This molecule also returned a CC50 in data set [4] of 387 µM. The “Ratio CC50/IC50” value in data set [5] stood at 1.93; in data set [6], 5.45; in data set [7], 96.75.

As to `CCCCC/N=C(\c1ccc(=O)n(CCCCC)c1)c1ccc(OC)cc1O`, the IC50 amounted to 29 µM with Hepatitis B virus [1], 5 µM in the data set with Hepatitis B virus [2] and 30 µM in the data set on Hepatitis B virus [3]. In data set [4], this molecule came in with a CC50 of 98 µM. For the same molecule, the “Ratio CC50/IC50” value in data set [5] is listed as 3.38; in data set [6] it was 19.6; in data set [7] it was 3.27.

On to `COc1ccc(C(=O)c2ccc(=O)n(/C=C/Nc3cccc4ccccc34)c2)c(O)c1`, for which the figures for the IC50 in the data set with Hepatitis B virus [1], in the data set with Hepatitis B virus [2] and with Hepatitis B virus [3] were 77 µM, greater than 97 µM and greater than 364 µM, respectively. This molecule displayed a CC50 in data set [4] of 244 µM. The “Ratio CC50/IC50” value in data set [5] is 3.17; in data set [6], less than 2.5; in data set [7], less than 0.67.

`COc1ccc(/C(=N/Cc2ccc(F)cc2F)c2ccc(=O)n(Cc3ccc(F)cc3F)c2)c(O)c1`: the IC50 with Hepatitis B virus [1] came out at 13 µM; in the data set on Hepatitis B virus [2], 40 µM; in the data set on Hepatitis B virus [3] it was 3 µM. Moreover, in data set [4], the CC50 was 10 µM. For the same molecule, the results for the “Ratio CC50/IC50” value in data set [5], in data set [6] and in data set [7] were 0.77, 0.25 and 3.33, respectively.

`CCCCCn1cc(C(=O)c2ccc(OC)cc2O)ccc1=O`: the figures for the IC50 in the data set with Hepatitis B virus [1], in the data set on Hepatitis B virus [2] and in the data set with Hepatitis B virus [3] were 46 µM, 39 µM and 20 µM, respectively. Further, the CC50 in data set [4] came out at 79 µM. The “Ratio CC50/IC50” value in data set [5] was 1.72; in data set [6], 2.03; in data set [7], 3.95.

In the case of `COc1ccc(C(=O)c2ccc(=O)n(-c3ccccc3C)c2)c(O)c1`, the IC50 is 18 µM in the data set with Hepatitis B virus [1], 0.1 µM with Hepatitis B virus [2] and 11 µM in the data set with Hepatitis B virus [3]. This molecule had a CC50 in data set [4] greater than 119 µM. In addition, the “Ratio CC50/IC50” value in data set [5] is greater than 6.63; in data set [6] it was greater than 1194; in data set [7], greater than 10.85.
